Measured values as given in ChEMBL document CHEMBL4364270, “Structure-activity relationship studies on Bax activator SMBA1 for the treatment of ER-positive and triple-negative breast cancer” (Eur J Med Chem, 2019).
Activity calls are given as the source filed them. No cut-off for these calls is given here.

Columns and labels:
MDA-MB-231 [1] = assay: Antiproliferative activity against triple negative human MDA-MB-231 cells assessed as reduction in cell growth at 10 uM incubated for 48 hrs by MTT assay relative to control; format: functional; settings: MDA-MB-231, 48 h
Procedure, shortened: (§1)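 MTT viability: MCF-7 and MDA-MB-231 seeded 1×10^4 cells/well, exposed to DMSO or 0.01-100 μM for 48 h; MTT (5 mg/mL in PBS) added 4 h, formazan dissolved in DMSO, OD 550 nm; quadruplicate wells; IC50 fitted for compounds giving >50% inhibition at 10 µM; at least three independent experiments.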

MCF7 [2] = assay: Antiproliferative activity against ER-positive human MCF7 cells assessed as reduction in cell viability at 10 uM incubated for 48 hrs by MTT assay relative to control; format: functional; settings: MCF7, 48 h; procedure, shortened: as §1
MDA-MB-231 [3] = assay: Potency index, ratio of IC50 of (E/Z)-2-(2-((2-nitro-9H-fluoren 9-ylidene)methyl)phenoxy)ethan-1-amine to IC50 of compound for antiproliferative activity against triple negative human MDA-MB-231 cells assessed as reduction in cell growth incubated for 48 hrs by MTT assay; format: functional
MCF7 [4] = assay: Potency index, ratio of IC50 of (E/Z)-2-(2-((2-nitro-9H-fluoren 9-ylidene)methyl)phenoxy)ethan-1-amine to IC50 of compound for antiproliferative activity against ER-positive human MCF7 cells assessed as reduction in cell growth incubated for 48 hrs by MTT assay; format: functional
MDA-MB-231 [5] = assay: Antiproliferative activity against triple negative human MDA-MB-231 cells assessed as reduction in cell growth at 1 uM incubated for 48 hrs by MTT assay relative to control; format: functional; settings: MDA-MB-231, 48 h; procedure, shortened: as §1
MDA-MB-468 = assay: Antiproliferative activity against triple negative human MDA-MB-468 cells assessed as reduction in cell growth at 1 uM incubated for 72 hrs by MTT assay relative to control; format: functional; settings: MDA-MB-468, 72 h
Procedure, shortened: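 MTT viability after 72 h exposure at indicated concentrations; cells seeded at 1×10^3 cells/well (T47D, MDA-MB-468, MCF-10A, MCF-7/ADR) in 96-well plates; quadruplicate wells, independently repeated three times; IC50 as mean ± SE of at least three experiments.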

MDA-MB-231 [6] = assay: Induction of apoptosis in triple-negative human MDA-MB-231 cells assessed as decrease in cytosolic Bax level at 5 uM incubated for 48 hrs by Western blot analysis; format: functional, cell-based
Procedure, shortened: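 Western blot of MCF-7 (and MDA-MB-231 for cytosolic fractions) cells exposed to 5 μM over 0-48 h; 30 µg protein per lane on SDS-PAGE, PVDF transfer, 5% milk block, overnight primary antibodies (total Bax, p-Bax, active Bax 6A7, cytochrome C), ECL detection; cytosolic fraction used for cytochrome c and Bax.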

MCF7 [7] = assay: Induction of apoptosis in ER-positive human MCF7 cells assessed as upregulation of caspase3 cleavage incubated for 48 hrs by Western blot analysis; format: functional, cell-based
MDA-MB-231 [8] = assay: Induction of apoptosis in triple-negative human MDA-MB-231 cells assessed as downregulation of cyclin D1 level incubated for 48 hrs by Western blot analysis; format: functional, cell-based
Procedure, shortened: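 Western blot: cells harvested after treatment, lysates quantified by Bradford (BSA standard), 30 µg protein resolved by SDS-PAGE, transferred to PVDF, blocked in 5% nonfat milk, probed overnight with anti-PARP-1, anti-cleaved PARP-1 or anti-cyclin D1 (1:1,000) and β-actin loading control; ECL visualization.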

In the case of `NCCOc1ncccc1C=C1c2ccccc2-c2ccc([N+](=O)[O-])cc21`, the inhibition at 10 µM (MDA-MB-231 [1]) is reported as over 50%, the inhibition at 10 µM (MCF7 [2]) is reported as over 50% and the “Ratio IC50” value (MDA-MB-231 [3]) is reported as 40 - 60. For the same compound, the “Ratio IC50” value (MCF7 [4]) was 40 - 60, the inhibition at 1 µM (MDA-MB-231 [5]) was over 50% and the inhibition at 1 µM (MDA-MB-468) was over 50%. For the same compound, the Activity (MDA-MB-231 [6]) was “Active”, the Activity (MCF7 [7]) was “Dose-dependent effect” and the Activity (MDA-MB-231 [8]) was “Dose-dependent effect”.
